# High-throughput results deposited in PubChem by several laboratories.
# This is a sample that favours compounds with a hit; in the whole collection about 9.3% have one here.
# PostGolgi ctrl: growth inhibition of yeast control strain, primary screen, counter-screen for post-Golgi transport modulator project. efflux-deficient yeast background strain, growth absorbance A615, 16 h. inhibition, % at 10 µM. 98,000 tested, 5% active
# Ecoli tolC: growth inhibitors of E. coli tolC mutant, primary screen, strain BW25113 ΔtolC::kan, 384-well; 65,000 tested, 2.2% active; OD615; growth inhibition, % at 10 µM (by protocol);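 active means growth inhibition at or above a cutoff equal to the mean over every tested compound plus 3 SD, cut at about 60% in these data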;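 further: growth measured after 20 h incubation at 37 °C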
#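 test system = E. coli BW25113 ΔtolC::kan bacteria | medium = LB with kanamycin 50 µg/mL | signal = OD at 615 nm | schedule = 37 °C, 20 h exposure | evaluation = % inhibition of E. coli growth | compound dosing = one dose of 10 µM final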
# D1 allo mod: D1 CRE-luciferase signal change, two-sided – cell-based, HEK293 D1, dopamine EC30, D1 allosteric modulator project, primary screen; 58,000 tested, 5.9% active; D(1A) dopamine receptor (Homo sapiens), P21728; B-score at 10 µM; dopamine EC30 potentiation; actives deviate in either direction; AID 641, 2007;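 active means luminescence count or its row- and column-corrected plate score outside the 99.7% band of the plate's sample wells, on either side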
# Target sequence (P21728 whole entry, looked up): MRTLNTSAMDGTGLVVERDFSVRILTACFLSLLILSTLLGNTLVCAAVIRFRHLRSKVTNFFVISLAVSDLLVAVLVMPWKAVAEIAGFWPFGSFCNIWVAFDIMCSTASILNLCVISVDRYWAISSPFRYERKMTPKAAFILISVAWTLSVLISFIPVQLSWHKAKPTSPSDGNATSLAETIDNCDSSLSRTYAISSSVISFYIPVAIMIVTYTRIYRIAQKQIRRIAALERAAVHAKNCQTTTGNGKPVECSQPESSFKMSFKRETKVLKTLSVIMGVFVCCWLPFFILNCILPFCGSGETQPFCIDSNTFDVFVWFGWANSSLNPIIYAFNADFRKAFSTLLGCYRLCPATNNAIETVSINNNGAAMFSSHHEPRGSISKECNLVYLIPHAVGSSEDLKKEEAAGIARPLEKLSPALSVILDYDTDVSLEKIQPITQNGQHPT
# PostGolgi yeast: phenotypic screen on post-Golgi transport, primary screen; post-Golgi transport phenotypic cell assay; inhibition, % at 10 µM; 98,000 tested, 0.9% active; AID 739, 2007;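 further: yeast cells grown in 1536-well plates; yeast grown about 18 h at 30C before absorbance read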
# hDAT+cocaine: changed hDAT dopamine uptake under cocaine IC80, either direction, primary screen, cocaine antagonist project, cell-based, LLC-PK1 hDAT, [14C]-dopamine uptake, MLSMR. LLC-PK1 hDAT cells, [14C]-dopamine uptake with cocaine IC80; actives deviate in either direction. 110,000 tested, 1.3% active. Sodium-dependent dopamine transporter (Homo sapiens), Q01959. B-score at 10 µM. AID 449768, 2010;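 active means Z score or B-score, a plate-position-corrected score, falls beyond the plate's 99.7% confidence bounds, in either direction; inactive means both scores lie inside the 99.7% bounds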
# E coli WT exp: growth inhibitors of wild-type E. coli, primary screen, strain BW25113, expanded library, OD600 | growth inhibition, % at 100 µM | AID 710, 2007 | 98,000 tested, 0.15% active | OD600 absorbance;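 active means growth inhibition above about 50% at one test dose, limit read from the data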;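 further: growth measured after 20 h incubation at 37 °C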
# D1 PAM confirm: D1 receptor positive allosteric modulators, retest, confirmation, cell-based, HEK293 D1, CRE-luciferase, duplicate; shares compounds with D1 allo mod; dopamine EC30 potentiation; active compounds read high; luminescence at 10 µM; 2,200 tested, 88% active; AID 642, 2007;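 active means luminescence in either of two replicates above the same-plate mean plus 3 SD of the low-dose dopamine control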
# D1 ag no DA: D1 receptor agonism without dopamine, confirmation, mechanism study for D1 allosteric modulator project, cell-based, HEK293 D1, CRE-luciferase, secondary assay 1. shares compounds with D1 allo mod. luminescence, no dopamine; active compounds read high. luminescence at 10 µM. 1,900 tested, 0.8% active; in the data active means luminescence above about 3900
# Isoprot counter: alters isoproterenol CRE-luciferase response in HEK293 cells. shares compounds with D1 allo mod. HEK293 D1 CRE-luciferase, isoproterenol EC30 counter-screen. calls only at 10 µM. 2,200 tested, 63% active. AID 647;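 active means luminescence in either replicate above plate mean of wells with a partly effective reference agonist dose plus 3 SD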;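 further: isoproterenol raises cAMP through native beta-adrenoceptor Gs so signal bypasses D1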
# Numbers stand for hits; – = inactive; · = no result shown; + = active, no number. Unless noted, no stated cut-off is given here; in the data, active means inhibition above about 30%; inactive means the rest.
SMILES,PostGolgi ctrl,Ecoli tolC,D1 allo mod,PostGolgi yeast,hDAT+cocaine,E coli WT exp,D1 PAM confirm,D1 ag no DA,Isoprot counter
CCOC(=O)C1CCCN(C(=O)c2ccco2)C1 (stereo not drawn),–,–,–,–,–,–,·,·,·
Cc1nc(NCc2ccco2)c2oc3ccccc3c2n1,–,·,6,–,·,–,11576,·,+
COc1ccc(Br)cc1CNC(=O)CCN1C(=O)COc2ccccc21,–,–,3.6,–,–,–,6192,·,–
Brc1ccc(-c2noc3c2-c2nc(C4CCCCC4)sc2CC3)cc1,·,·,·,·,–,·,·,·,·
CCOC(=O)CN=C1CC(C)(C)CC2=C1Sc1ncnc(N(C)C)c1N2,–,–,5.4,–,–,–,10372,–,+
COc1cccc(-c2nnc3sc(C4CCCCC4)nn23)c1,33,–,5.5,–,-8.3,–,12024,–,+
O=C(C1CCN(S(=O)(=O)c2cccc3cccnc23)CC1)N1CCn2c1nc1ccccc12,–,–,4.9,–,·,–,12004,–,+
c1ccc(-c2nc(-c3ccccn3)no2)cc1,·,·,·,·,–,·,·,·,·
O=C(c1ccc2c(c1)OCO2)N1CCc2ccccc2C1,–,–,22,–,–,–,18384,–,+
COc1ccccc1N(CC(O)CN1C(=O)NC(C)(C)C1=O)S(=O)(=O)c1ccc(C)cc1 (stereo not drawn),–,–,–,–,–,–,·,·,·
O=c1c(/C=N/O)c(Nc2ccccc2)nc2ccccn12,–,–,4.21,–,–,–,9580,–,+
C=CCOC(=O)C1=C[C@H](C2CC2)[C@@H](CCCO)[C@H](OCC)O1,·,·,·,·,–,·,·,·,·
CCOC(=O)N1CCN(C(=O)Nc2cccc(Cl)c2)CC1,–,·,·,–,–,–,·,·,·
COc1ccc(/C=C(/C#N)c2cccnc2)cc1OC,·,–,34,·,–,·,21544,–,+
O=C(COC(=O)c1cccs1)c1ccc2ccccc2c1,·,·,·,·,–,·,·,·,·
COc1ccccc1N1CCN(CC(O)COc2ccc3c(c2)CCC3)CC1 (stereo not drawn),–,·,·,–,–,–,·,·,·
COc1ccc(C2c3c(-c4cc(Cl)c(C)cc4O)n[nH]c3C(=O)N2Cc2cccnc2)cc1OC (stereo not drawn),–,–,4.3,–,3,–,9304,·,+
CCOC(=O)c1c(C2CC2)csc1NC(C)=O,–,–,4.9,–,–,–,9548,–,–
CCOC(=O)C(=CN(CCc1ccccc1)CC(=O)OC)C(=O)OCC,·,·,·,·,–,·,·,·,·
O=C(CCS(=O)(=O)c1cccc2nsnc12)NCc1ccccc1Cl,–,·,·,–,–,–,·,·,·
O=S(=O)(Nc1cccc2c1ccc1cccn12)c1cccs1,–,·,·,–,–,–,·,·,·
COC(=O)c1cc(OC)c(OC)cc1NC(=O)C1CCC(=O)N1S(=O)(=O)c1ccc(C)cc1 (stereo not drawn),–,–,9.2,–,–,–,16888,·,+
COc1ccc(S(=O)(=O)Nc2ccc3c(c2)OCO3)cc1OC,–,–,3.1,–,–,–,9304,–,–
CSC1=C(C#N)C(c2ccccc2Cl)C2=C(N1)c1ccccc1C2=O (stereo not drawn),–,·,·,–,–,–,·,·,·
NC1=NC(c2cn(-c3ccccc3)nc2-c2cccs2)n2c(nc3ccccc32)N1 (stereo not drawn),–,100.0,4.26,–,·,–,7380,–,–
CCC(C)Nc1nc(OC)nc(N(C)C#N)n1 (stereo not drawn),–,–,6.9,–,–,–,12160,–,–
CCOC(=O)c1c(/N=C/N(C)C)sc(C(=O)OC)c1C,–,–,3.7,–,–,–,8988,·,+
